Data reported in ChEMBL document CHEMBL1148706, “Probes for narcotic receptor mediated phenomena. 34. Synthesis and structure-activity relationships of a potent mu-agonist delta-antagonist and an exceedingly potent antinociceptive in the enantiomeric C9-substituted 5-(3-hydroxyphenyl)-N-phenylethylmorphan series” (J Med Chem, 2007).
The source made the active and inactive calls.

Assays:
[1] = target: T1, Mu-type opioid receptor (Homo sapiens, UniProt P35372); details: CHO
[2] = target: T2, Delta-type opioid receptor (Homo sapiens, UniProt P41143); test: Displacement of [125I]IOXY from human delta opioid receptor expressed in CHO cells; type: cell-based
T2 sequence (P41143 whole entry): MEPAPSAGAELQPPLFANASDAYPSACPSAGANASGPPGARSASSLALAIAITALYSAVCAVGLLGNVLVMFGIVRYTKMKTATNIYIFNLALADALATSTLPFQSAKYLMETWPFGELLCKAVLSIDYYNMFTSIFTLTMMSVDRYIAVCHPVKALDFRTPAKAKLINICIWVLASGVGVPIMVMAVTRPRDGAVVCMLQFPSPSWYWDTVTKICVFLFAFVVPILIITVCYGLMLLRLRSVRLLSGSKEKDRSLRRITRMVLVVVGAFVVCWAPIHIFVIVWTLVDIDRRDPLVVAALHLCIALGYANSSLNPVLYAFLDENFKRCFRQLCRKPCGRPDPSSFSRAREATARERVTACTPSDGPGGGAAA
Method in brief: (§1)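 Membranes of stably transfected human opioid receptor CHO cells (hMOR, hDOR or hKOR), about 30 µg protein per tube, in 50 mM Tris-HCl pH 7.4 with protease inhibitors. [125I]IOXY at a single concentration displaced by 10 drug concentrations, 2 h at 25 °C, triplicates filtered; nonspecific with 10 µM naloxone; IC50 from two-parameter logistic fit.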

[3] = target: T3, Kappa-type opioid receptor (Homo sapiens, UniProt P41145); test: Displacement of [125I]IOXY from human kappa opioid receptor expressed in CHO cells; type: cell-based
T3 sequence (P41145 whole entry): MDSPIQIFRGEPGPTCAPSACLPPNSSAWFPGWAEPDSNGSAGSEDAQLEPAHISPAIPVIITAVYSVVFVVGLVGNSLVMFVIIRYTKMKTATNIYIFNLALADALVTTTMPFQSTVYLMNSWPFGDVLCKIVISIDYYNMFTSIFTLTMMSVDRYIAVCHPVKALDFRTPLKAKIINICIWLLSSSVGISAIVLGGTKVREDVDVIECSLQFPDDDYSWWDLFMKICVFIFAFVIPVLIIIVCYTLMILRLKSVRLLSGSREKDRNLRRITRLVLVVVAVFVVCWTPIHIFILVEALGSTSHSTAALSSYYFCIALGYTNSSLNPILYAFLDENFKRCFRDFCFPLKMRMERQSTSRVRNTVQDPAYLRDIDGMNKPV
Method in brief: as §1

[4] = target: T3, Kappa-type opioid receptor; test: Antagonist activity at human kappa opioid receptor expressed in CHO cells by [35S]GTP-gamma-S assay; type: functional, cell-based
Method in brief: (§2)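 [35S]GTP-γ-S binding on hDOR-CHO or hKOR-CHO membranes, 10 µM GDP, 50 pM radioligand, 3 h at 25 °C. Inhibition of stimulation by SNC80 (500 nM, δ) or (-)-U50,488 (500 nM, κ); ≥3 experiments of 10 points pooled, two-parameter logistic fit for IC50; Ke = IC50/(1+[D]/ED50(D)).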

[5] = target: T2, Delta-type opioid receptor; test: Antagonist activity at human delta opioid receptor expressed in CHO cells by [35S]GTP-gamma-S assay; type: functional, cell-based
Method in brief: as §2

[6] = target: T1, Mu-type opioid receptor; details: CHO; remark: listed apart in the source
[7] = target: T1, Mu-type opioid receptor; test: Displacement of [125I]IOXY from human mu opioid receptor expressed in CHO cells; type: cell-based
Method in brief: as §1

[8] = tested on: Mus musculus; test: Antinociceptive activity in mouse assessed after 30 to 40 mins at 1 mg/kg by warm water tail flick test; type: functional
Method in brief: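 Mice, 55 °C water tail immersion after baseline (non-responders within 5 s excluded); s.c. dosing, tested 10–180 min post-injection, 10 s cutoff. % antinociception = 100×(test−control)/(10−control); A50 from linear regression at peak-effect time, ≥3 doses and 10 mice/dose.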

[9] = tested on: Mus musculus; test: Antinociceptive activity in sc dosed mouse by phenylquinone assay; type: functional
[10] = tested on: Mus musculus; test: Induction of straub tail in mouse up to 30 mg/kg; type: functional, organism-based; set-up: dose 30 mg/kg
Method in brief: (§3)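 Signs observed in mice during in vivo antinociceptive testing after s.c. injection in 5% hydroxypropyl-β-cyclodextrin in water.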

[11] = tested on: Mus musculus; test: Antinociceptive activity in sc dosed mouse by tail flick assay; type: functional
[12] = tested on: Mus musculus; test: Increased locomotor activity in mouse up to 30 mg/kg; type: functional, organism-based; set-up: dose 30 mg/kg
Method in brief: as §3

[13] = tested on: Mus musculus; test: Antinociceptive activity in sc dosed mouse by hot plate assay; type: functional
[14] = target: T2, Delta-type opioid receptor; test: Agonist activity at human delta opioid receptor expressed in CHO cells by [35S]GTP-gamma-S assay; type: functional, cell-based
Method in brief: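 Membranes from stably transfected hDOR-CHO cells (DMEM, 10% FBS, G-418) in 50 mM Tris-HCl pH 7.4 with 100 mM NaCl, 10 mM MgCl2, 1 mM EDTA, 1 mM DTT, 10 µM GDP, 0.1% BSA; 50 pM [35S]GTP-γ-S, 3 h, 25 °C; filtration.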

[15] = tested on: Mus musculus; test: Induction of ataxia in mouse at 1 mg/kg; type: functional, organism-based; set-up: dose 1 mg/kg
Method in brief: as §3

[16] = target: T2, Delta-type opioid receptor; test: Agonist activity at human delta opioid receptor expressed in CHO cells by [35S]GTP-gamma-S assay relative to SNC80; type: functional, cell-based
Method in brief: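 Membranes from CHO cells stably transfected with human δ-opioid receptor cDNA (grown in DMEM, 10% FBS, G-418), incubated 3 h at 25 °C with 50 pM [35S]GTP-γ-S, 10 µM GDP, 50 µg protein in 50 mM Tris-HCl pH 7.4, 100 mM NaCl, 10 mM MgCl2, 1 mM EDTA, 1 mM DTT, 0.1% BSA. Nonspecific binding: 40 µM GTP-γ-S. Filtration, scintillation counting. Emax is extrapolated maximum, 100% = 500 nM SNC80 stimulation.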

[17] = tested on: Mus musculus; test: Induction of straub tail in mouse at 1 mg/kg; type: functional, organism-based; set-up: dose 1 mg/kg
Method in brief: as §3

[18] = tested on: Mus musculus; test: Increased locomotor activity in mouse at 1 mg/kg; type: functional, organism-based; set-up: dose 1 mg/kg
Method in brief: as §3

[19] = tested on: Mus musculus; test: Induction of convulsions in mouse at 1 mg/kg; type: functional, organism-based; set-up: dose 1 mg/kg
Method in brief: as §3

T1 sequence (P35372 whole entry): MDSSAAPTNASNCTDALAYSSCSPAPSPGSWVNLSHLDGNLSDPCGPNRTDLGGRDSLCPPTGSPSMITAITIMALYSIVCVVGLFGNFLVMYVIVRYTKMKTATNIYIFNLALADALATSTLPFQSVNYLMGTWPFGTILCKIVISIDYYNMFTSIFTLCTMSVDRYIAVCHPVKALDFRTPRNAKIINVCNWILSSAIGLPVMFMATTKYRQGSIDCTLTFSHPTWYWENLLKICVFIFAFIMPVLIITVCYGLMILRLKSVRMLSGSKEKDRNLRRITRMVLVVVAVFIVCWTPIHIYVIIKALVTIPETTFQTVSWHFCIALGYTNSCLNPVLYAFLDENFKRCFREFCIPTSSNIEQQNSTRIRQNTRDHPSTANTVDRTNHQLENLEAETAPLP

Compound	Ki [2] [nM]	Ki [3] [nM]	Ki [7] [nM]	also measured
C[C@H]1[C@H]2CCC[C@]1(c1cccc(O)c1)CCN2CCc1ccccc1	90	4	0.6	ED50 [1]: 8.7 nM; Ke [4]: 6 nM; Ke [5]: 31 nM; Ke [6]: 4.4 nM
CN1CC[C@]23c4c5ccc(O)c4O[C@H]2[C@@H](O)C=C[C@H]3[C@H]1C5 [MORPHINE]				A50 [8]: 5.95 mg/kg
Oc1cccc([C@]23CCC[C@H]([C@@H]2O)N(CCc2ccccc2)CC3)c1	1570	245	59	
C[C@@H]1[C@@H]2CCC[C@@]1(c1cccc(O)c1)CCN2CCc1ccccc1	300	15	8	
C=C1[C@H]2CCC[C@@]1(c1cccc(O)c1)CCN2CCc1ccccc1	15	0.65	0.19	ED50 [1]: 2.7 nM; ED50 [9]: 0.02 mg/kg; Activity [10]: inactive; Ke [4]: 2 nM; Ke [5]: 12 nM; Ke [6]: 2.2 nM; ED50 [11]: 0.03 mg/kg; A50 [8]: 0.11 mg/kg; Activity [12]: inactive; ED50 [13]: 0.02 mg/kg
C=CCN1C[C@H](C)N([C@H](c2ccc(C(=O)N(CC)CC)cc2)c2cccc(OC)c2)C[C@H]1C				ED50 [14]: 26 nM
Oc1cccc([C@]23CCC[C@H]([C@H]2O)N(CCc2ccccc2)CC3)c1	13	184	0.19	ED50 [1]: 5 nM; ED50 [9]: 0.002 mg/kg; Activity [15]: Active; Ke [4]: 610 nM; Emax [16]: 73%; Activity [17]: Active; Activity [18]: Active; Activity [19]: Active; ED50 [11]: 0.004 mg/kg; ED50 [13]: 0.002 mg/kg; ED50 [14]: 341 nM
O=C1[C@H]2CCC[C@]1(c1cccc(O)c1)CCN2CCc1ccccc1	770	150	33	
O=C1[C@@H]2CCC[C@@]1(c1cccc(O)c1)CCN2CCc1ccccc1	4600	3830	400	
C=C1[C@@H]2CCC[C@]1(c1cccc(O)c1)CCN2CCc1ccccc1	234	18	7	
Oc1cccc([C@@]23CCC[C@@H]([C@H]2O)N(CCc2ccccc2)CC3)c1	720	690	45	
C[C@H]1C2CCCC1(c1cccc(O)c1)CCN2CCc1ccccc1 (mixture of isomers)	270	14.5	3.1	
Oc1cccc([C@@]23CCC[C@@H]([C@@H]2O)N(CCc2ccccc2)CC3)c1	2740	235	54	
